Measured values reported in ChEMBL document CHEMBL1255300, “Pharmacodynamics of the antibacterial effect and emergence of resistance to tomopenem, formerly RO4908463/CS-023, in an in vitro pharmacokinetic model of Staphylococcus aureus infection” (Antimicrob Agents Chemother, 2008).
≈ marks a conversion by molar mass, not a printed value. Calls of active or inactive are those of the source. No cut-off for these calls is given here.

Experiments:
Staphylococcus aureus [1] = test: Antibacterial activity against methicillin-resistant Staphylococcus aureus 33815 infected in in vitro pharmacokinetic model assessed as reduction in viable count at 1500 mg, iv every 8 hrs measured after 12 hrs using 10^8 CFU/ml inoculum; type: functional
Procedure, shortened: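 PK model at 37°C in 10% MHB. […] A 0.5 McFarland suspension (1 ml) was added and the model run overnight to reach 10^8 CFU/ml before dosing. Counts were spiral-plated on nutrient agar with β-lactamase. Change in log CFU/ml was measured from time 0; at least triplicate.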

Staphylococcus aureus [2] = test: Antibacterial activity against methicillin-resistant Staphylococcus aureus 33827 infected in in vitro pharmacokinetic model assessed as reduction in viable count at 750 mg, iv every 8 hrs measured after 36 hrs using 10^8 CFU/ml inoculum; type: functional
Procedure, shortened: (§1)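 Single-compartment dilutional in vitro PK model, 10% Mueller-Hinton broth, 37°C, stirred, dilution 132 ml/h. […] Inoculum 10^6 CFU/ml (added 45 min pre-dose) or 10^8 CFU/ml (run overnight). Viable counts by spiral plating, beta-lactamase neutralization, detection limit 10^2 CFU/ml. At least triplicate.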

Staphylococcus aureus [3] = test: Antibacterial activity against methicillin-resistant Staphylococcus aureus 33815 assessed as viable count at 4 times of MIC after 48 hrs using 10^6 CFU/ml inoculum; type: functional, organism-based
Procedure, shortened: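 Population analysis during tomopenem dose-ranging runs in the in vitro PK model (10^6 CFU/ml, T>MIC 0-100%). […] Growth counted as log CFU/ml, detection limit 2 log10.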

Staphylococcus aureus [4] = test: Antibacterial activity against methicillin-resistant Staphylococcus aureus 33820 in in vitro pharmacokinetic model assessed as viable count at 4 times of MIC; type: functional
Procedure, shortened: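 Population analysis before drug exposure (time 0). Model samples were plated on nutrient agar without drug and with tomopenem at 2×, 4× and 6× MIC (10% MHB MIC), and growth was recorded as log CFU/ml. Detection limit 2 log10.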

Staphylococcus aureus [5] = test: Antibacterial activity against methicillin-resistant Staphylococcus aureus 33827 infected in in vitro pharmacokinetic model assessed as time required to 99.9% killing at 1500 mg, iv every 8 hrs using 10^6 CFU/ml inoculum; type: functional; procedure, shortened: as §1
Staphylococcus aureus [6] = test: Antibacterial activity against methicillin-resistant Staphylococcus aureus 33922 infected in in vitro pharmacokinetic model assessed as reduction in viable count at 1500 mg, iv every 8 hrs measured after 12 hrs using 10^6 CFU/ml inoculum; type: functional
Staphylococcus aureus [7] = test: Antibacterial activity against methicillin-resistant Staphylococcus aureus 33829 infected in in vitro pharmacokinetic model assessed as reduction in viable count at 1500 mg, iv every 8 hrs measured after 36 hrs using 10^6 CFU/ml inoculum; type: functional; procedure, shortened: as §1
Staphylococcus aureus [8] = test: Antibacterial activity against methicillin-resistant Staphylococcus aureus 33829 assessed as viable count at 2 times of MIC after 24 hrs using 10^6 CFU/ml inoculum; type: functional, organism-based
Staphylococcus aureus [9] = test: T>MIC for 3-log drop in count in methicillin-resistant Staphylococcus aureus 33815 in in vitro pharmacokinetic model after 24 hrs using 10^8 CFU/ml inoculum; type: functional
Staphylococcus aureus [10] = test: AUBKC (0 to 48 hrs) in methicillin-resistant Staphylococcus aureus 33820 infected in in vitro pharmacokinetic model at 1500 mg, iv every 8 hrs using 10^6 CFU/ml inoculum; type: functional
Procedure, shortened: (§2)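 Single-compartment dilutional in vitro PK model at 37°C in 10% Mueller-Hinton broth, stirred, flow 132 ml/h. […] Inoculum 10^6 CFU/ml added 45 min before dosing, or 10^8 CFU/ml run overnight. Viable counts with β-lactamase neutralisation. AUBKC by log-linear trapezoidal rule, at least triplicate.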

Staphylococcus aureus [11] = test: Antibacterial activity against methicillin-resistant Staphylococcus aureus 33922 infected in in vitro pharmacokinetic model assessed as time required to 99% killing at 1500 mg, iv every 8 hrs using 10^8 CFU/ml inoculum; type: functional
Staphylococcus aureus [12] = test: T>MIC for 1-log drop in count in methicillin-sensitive Staphylococcus aureus 5956 in in vitro pharmacokinetic model after 24 hrs using 10^6 CFU/ml inoculum; type: functional
Procedure, shortened: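 Dose-ranging: 7–13 simulated regimens per strain giving T>MIC of 0–100% (MIC from 10% MHB), at 106 or 10^8 CFU/ml as stated.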

Staphylococcus aureus [13] = test: Antibacterial activity against methicillin-sensitive Staphylococcus aureus 5956 assessed as viable count at 2 times of MIC after 24 hrs using 10^6 CFU/ml inoculum; type: functional, organism-based
Staphylococcus aureus [14] = test: Antibacterial activity against methicillin-sensitive Staphylococcus aureus 5956 infected in in vitro pharmacokinetic model assessed as time required to 99% killing at 750 mg, iv every 8 hrs using 10^6 CFU/ml inoculum; type: functional
Staphylococcus aureus [15] = test: Antibacterial activity against methicillin-resistant Staphylococcus aureus 33820 assessed as viable count at 4 times of MIC after 48 hrs using 10^6 CFU/ml inoculum; type: functional, organism-based
Staphylococcus aureus [16] = test: T>MIC for 3-log drop in count in methicillin-resistant Staphylococcus aureus 33922 in in vitro pharmacokinetic model after 24 hrs using 10^6 CFU/ml inoculum; type: functional
Staphylococcus aureus [17] = test: AUBKC (0 to 24 hrs) in methicillin-resistant Staphylococcus aureus 33921 infected in in vitro pharmacokinetic model at 750 mg, iv every 8 hrs using 10^6 CFU/ml inoculum; type: functional; procedure, shortened: as §2
Staphylococcus aureus [18] = test: Antibacterial activity against methicillin-sensitive Staphylococcus aureus 5956 by 10% MH broth method; type: functional
Procedure, shortened: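 Broth dilution per CLSI, but in 10% Mueller-Hinton broth using nondoubling dilutions.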

Staphylococcus aureus [19] = test: Antibacterial activity against methicillin-resistant Staphylococcus aureus 33820 infected in in vitro pharmacokinetic model assessed as reduction in viable count at 750 mg, iv every 8 hrs measured after 24 hrs using 10^6 CFU/ml inoculum; type: functional
Procedure, shortened: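 Single-compartment dilutional in vitro PK model, 37°C, stirred, in 10% Mueller-Hinton broth. […] Inoculum 10^6 CFU/ml from a 24-h plate culture was added 45 min before dosing. Viable counts by spiral plating on nutrient agar with β-lactamase neutralization. Log change was taken from time 0; detection limit 10^2 CFU/ml; at least triplicate.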

Staphylococcus aureus [20] = test: T>MIC for 4-log drop in count in methicillin-resistant Staphylococcus aureus 33922 in in vitro pharmacokinetic model after 24 hrs using 10^8 CFU/ml inoculum; type: functional
Staphylococcus aureus [21] = test: Antibacterial activity against methicillin-sensitive Staphylococcus aureus 5956 infected in in vitro pharmacokinetic model assessed as reduction in viable count at 750 mg, iv every 8 hrs measured after 36 hrs using 10^6 CFU/ml inoculum; type: functional
Staphylococcus aureus [22] = test: AUBKC (0 to 24 hrs) in methicillin-resistant Staphylococcus aureus 33922 infected in in vitro pharmacokinetic model at 750 mg, iv every 8 hrs using 10^8 CFU/ml inoculum; type: functional; procedure, shortened: as §2
Staphylococcus aureus [23] = test: T>MIC for 1-log drop in count in methicillin-resistant Staphylococcus aureus 33827 in in vitro pharmacokinetic model after 24 hrs using 10^8 CFU/ml inoculum; type: functional
Staphylococcus aureus [24] = test: AUBKC (0 to 48 hrs) in methicillin-resistant Staphylococcus aureus 33820 infected in in vitro pharmacokinetic model at 750 mg, iv every 8 hrs using 10^6 CFU/ml inoculum; type: functional; procedure, shortened: as §2
Staphylococcus aureus [25] = test: Antibacterial activity against methicillin-resistant Staphylococcus aureus 33922 assessed as viable count at 4 times of MIC after 24 hrs using 10^6 CFU/ml inoculum; type: functional, organism-based

For `C[C@@H](O)[C@H]1C(=O)N2C(C(=O)O)=C(S[C@H]3C[C@@H](C(=O)N4CC[C@H](NC(=O)CNC(=N)N)C4)N(C)C3)[C@H](C)[C@H]12` [TOMOPENEM], the log10CFU/ml (Staphylococcus aureus [1]) was 1.5, the log10CFU/ml (Staphylococcus aureus [2]) was 5 and the Activity (Staphylococcus aureus [3]) was “Active”. It also gave a log10CFU/ml (Staphylococcus aureus [4]) of less than 2, a Time (Staphylococcus aureus [5]) of 12 h and a log10CFU/ml (Staphylococcus aureus [6]) of 4.2. For the same compound, the log10CFU/ml (Staphylococcus aureus [7]) was 4, the Activity (Staphylococcus aureus [8]) was “inactive” and the “fT>MIC” value (Staphylococcus aureus [9]) was 3.3%. The AUBC (Staphylococcus aureus [10]) was 23.4 log10CFU/ml.hr, the Time (Staphylococcus aureus [11]) was 16 h and the “fT>MIC” value (Staphylococcus aureus [12]) was 7.4%. For the same compound, the Activity (Staphylococcus aureus [13]) was “inactive”, the Time (Staphylococcus aureus [14]) was 4 h and the Activity (Staphylococcus aureus [15]) was “Active”. The “fT>MIC” value (Staphylococcus aureus [16]) was 9.4%, the AUBC (Staphylococcus aureus [17]) was 30.9 log10CFU/ml.hr and the MIC (Staphylococcus aureus [18]) was 0.04 µg/mL (≈ 0.0744 µM). The log10CFU/ml (Staphylococcus aureus [19]) was 4.2, the “fT>MIC” value (Staphylococcus aureus [20]) was 15% and the log10CFU/ml (Staphylococcus aureus [21]) was 4.5. The AUBC (Staphylococcus aureus [22]) was 71.5 log10CFU/ml.hr, the “fT>MIC” value (Staphylococcus aureus [23]) was 19.5% and the AUBC (Staphylococcus aureus [24]) was 28.6 log10CFU/ml.hr. For the same compound, the Activity (Staphylococcus aureus [25]) was “inactive”.
